# Results: ChEMBL document CHEMBL1649314, “Experimental murine scedosporiosis: histopathology and azole treatment” (2010)
# The source made the active and inactive calls. No cut-off for these calls is given here.
# How the values were obtained:
# Scedosporium boydii [1] = experiment: Antifungal activity against Scedosporium boydii FMR 8627 by broth dilution method; assay type: functional
# Scedosporium apiospermum [2] = experiment: Antifungal activity against Scedosporium apiospermum CBS 117407 by broth dilution method; assay type: functional
# Scedosporium apiospermum [3] = experiment: Antifungal activity against Scedosporium apiospermum IHEM 14464 by broth dilution method; assay type: functional
# [4] = Antifungal activity against Scedosporium aurantiacum CBS 116910 by broth dilution method; assay type: functional
# Scedosporium apiospermum [5] = experiment: Antifungal activity against Scedosporium apiospermum CBS 117407 infected in immunosuppressed OF1 mouse assessed as prolonged survival of mouse at 10 mg/kg, po BID administered 24 hrs postinfection for 10 days measured after 20 days; assay type: functional, organism-based; parameters: dose 10 mg/kg
# Summary of the method: (§1)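 Male OF1 mice, groups of 10, immunosuppressed 1 day before infection with cyclophosphamide 200 mg/kg i.p. plus 5-fluorouracil 150 mg/kg i.v. Infected i.v. via tail vein with 1 × 10^4 CFU in 0.2 ml saline. Oral treatment began 24 h post-challenge for 10 days. Mice checked daily for 20 days. Survival by Kaplan-Meier, compared by log rank test.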
# Scedosporium apiospermum [6] = experiment: Antifungal activity against Scedosporium apiospermum IHEM 14464 infected in immunosuppressed OF1 mouse assessed as prolonged survival of mouse at 10 mg/kg, po BID administered 24 hrs postinfection for 10 days measured after 20 days; assay type: functional, organism-based; parameters: dose 10 mg/kg; summary of the method: as §1
# Scedosporium apiospermum [7] = experiment: Antifungal activity against Scedosporium apiospermum IHEM 14464 infected in immunosuppressed OF1 mouse assessed as prolonged survival of mouse at 20 mg/kg, po BID administered 24 hrs postinfection for 10 days measured after 20 days; assay type: functional, organism-based; parameters: dose 20 mg/kg; summary of the method: as §1
# [8] = Antifungal activity against Scedosporium aurantiacum CBS 116910 infected in immunosuppressed OF1 mouse assessed as prolonged survival of mouse at 20 mg/kg, po BID administered 24 hrs postinfection for 10 days measured after 20 days; assay type: functional, organism-based; parameters: dose 20 mg/kg; summary of the method: as §1
# [9] = Antifungal activity against Scedosporium aurantiacum IHEM 15458 infected in immunosuppressed OF1 mouse assessed as prolonged survival of mouse at 20 mg/kg, po BID administered 24 hrs postinfection for 10 days measured after 20 days; assay type: functional, organism-based; parameters: dose 20 mg/kg; summary of the method: as §1
# Scedosporium boydii [10] = experiment: Antifungal activity against Scedosporium boydii FMR 6694 infected in immunosuppressed OF1 mouse assessed as reduction in kidney fungal burden at 10 mg/kg, po BID administered 24 hrs postinfection for 10 days measured after 20 days; assay type: functional, organism-based; parameters: dose 10 mg/kg
# Scedosporium boydii [11] = experiment: Antifungal activity against Scedosporium boydii FMR 6694 infected in immunosuppressed OF1 mouse assessed as reduction in kidney fungal burden at 20 mg/kg, po BID administered 24 hrs postinfection for 10 days measured after 20 days; assay type: functional, organism-based; parameters: dose 20 mg/kg
# Scedosporium apiospermum [12] = experiment: Antifungal activity against Scedosporium apiospermum IHEM 14464 infected in immunosuppressed OF1 mouse assessed as reduction in kidney fungal burden at 20 mg/kg, po BID administered 24 hrs postinfection for 10 days measured after 20 days; assay type: functional, organism-based; parameters: dose 20 mg/kg
# Scedosporium aurantiacum = experiment: Antifungal activity against Scedosporium aurantiacum IHEM 15458 infected in immunosuppressed OF1 mouse assessed as reduction in kidney fungal burden at 10 mg/kg, po BID administered 24 hrs postinfection for 10 days measured after 20 days; assay type: functional, organism-based; parameters: dose 10 mg/kg
# Scedosporium boydii [13] = experiment: Antifungal activity against Scedosporium boydii FMR 6694 infected in immunosuppressed OF1 mouse assessed as reduction in brain fungal burden at 20 mg/kg, po BID administered 24 hrs postinfection for 10 days measured after 20 days; assay type: functional, organism-based; parameters: dose 20 mg/kg
# Scedosporium apiospermum [14] = experiment: Antifungal activity against Scedosporium apiospermum IHEM 14464 infected in immunosuppressed OF1 mouse assessed as reduction in brain fungal burden at 20 mg/kg, po BID administered 24 hrs postinfection for 10 days measured after 20 days; assay type: functional, organism-based; parameters: dose 20 mg/kg
smiles,measurement,setting,value
CC[C@@H]([C@H](C)O)n1ncn(-c2ccc(N3CCN(c4ccc(OC[C@@H]5CO[C@@](Cn6cncn6)(c6ccc(F)cc6F)C5)cc4)CC3)cc2)c1=O [POSACONAZOLE],MIC,Scedosporium boydii [1],1 µg/mL
same,MIC,Scedosporium apiospermum [2],1 µg/mL
same,MIC,Scedosporium apiospermum [3],0.5 µg/mL
same,MIC,[4],32 µg/mL
same,Activity,Scedosporium apiospermum [5],Active
same,Activity,Scedosporium apiospermum [6],Active
same,Activity,Scedosporium apiospermum [7],Active
same,Activity,[8],Active
same,Activity,[9],Active
same,Activity,Scedosporium boydii [10],inactive
same,Activity,Scedosporium boydii [11],inactive
same,Activity,Scedosporium apiospermum [12],Active
same,Activity,Scedosporium aurantiacum,Active
same,Activity,Scedosporium boydii [13],inactive
same,Activity,Scedosporium apiospermum [14],Active
